From publication PMC3325328 (Journal of Medicinal Chemistry, 2012)

Assays:
murine TLR2 = murine TLR2 (Mus musculus, UniProt Q9QUN7); assay: murine TLR2-specific NF-κB reporter gene assay; type: cell-based; conditions: for mTLR2-agonistic activity (in words): murine TLR2 reporter gene assay
Procedure, shortened: (§1)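 HEK-Blue reporter cells with NF-κB-driven secreted alkaline phosphatase (sAP) were plated at ~10⁵ cells/mL and grown to confluency. They were then stimulated for 12 h with serially diluted test compound. Extracellular sAP in the supernatant was read spectrophotometrically at 620 nm using an alkaline phosphatase-specific chromogen in the detection medium. Samples were run in quadruplicate, with means and standard deviations shown.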

human TLR2 [1] = molecular target: T1, human TLR2 (Homo sapiens, UniProt O60603); assay: human TLR2-specific NF-κB reporter gene assay; type: cell-based; conditions: for absolute magnitude of TLR2-induced NF-κB activation (in words): Fig. 1
T1 sequence (O60603 21-784): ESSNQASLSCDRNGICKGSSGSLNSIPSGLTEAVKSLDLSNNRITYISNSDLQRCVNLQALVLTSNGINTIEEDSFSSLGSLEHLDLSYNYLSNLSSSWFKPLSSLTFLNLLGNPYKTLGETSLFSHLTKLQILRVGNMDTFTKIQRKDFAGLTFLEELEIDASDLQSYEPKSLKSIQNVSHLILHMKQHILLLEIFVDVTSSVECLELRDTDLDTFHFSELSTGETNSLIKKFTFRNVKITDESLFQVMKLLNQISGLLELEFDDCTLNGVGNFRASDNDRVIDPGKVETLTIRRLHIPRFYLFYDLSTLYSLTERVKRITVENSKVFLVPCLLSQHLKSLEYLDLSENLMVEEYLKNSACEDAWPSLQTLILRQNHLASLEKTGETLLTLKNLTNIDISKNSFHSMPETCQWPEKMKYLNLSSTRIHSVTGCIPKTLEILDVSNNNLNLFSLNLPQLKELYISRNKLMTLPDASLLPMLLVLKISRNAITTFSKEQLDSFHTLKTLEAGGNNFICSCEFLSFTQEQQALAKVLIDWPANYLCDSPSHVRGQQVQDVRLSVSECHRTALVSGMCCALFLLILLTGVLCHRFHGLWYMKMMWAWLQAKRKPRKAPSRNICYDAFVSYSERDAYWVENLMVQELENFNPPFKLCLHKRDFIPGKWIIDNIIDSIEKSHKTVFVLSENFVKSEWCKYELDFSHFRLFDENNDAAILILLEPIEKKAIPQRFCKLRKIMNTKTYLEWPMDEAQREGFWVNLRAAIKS
Procedure, shortened: as §1

human TLR2 [2] = molecular target: T1, human TLR2; conditions: cited from earlier work

murine TLR2, sequence (Q9QUN7 25-784): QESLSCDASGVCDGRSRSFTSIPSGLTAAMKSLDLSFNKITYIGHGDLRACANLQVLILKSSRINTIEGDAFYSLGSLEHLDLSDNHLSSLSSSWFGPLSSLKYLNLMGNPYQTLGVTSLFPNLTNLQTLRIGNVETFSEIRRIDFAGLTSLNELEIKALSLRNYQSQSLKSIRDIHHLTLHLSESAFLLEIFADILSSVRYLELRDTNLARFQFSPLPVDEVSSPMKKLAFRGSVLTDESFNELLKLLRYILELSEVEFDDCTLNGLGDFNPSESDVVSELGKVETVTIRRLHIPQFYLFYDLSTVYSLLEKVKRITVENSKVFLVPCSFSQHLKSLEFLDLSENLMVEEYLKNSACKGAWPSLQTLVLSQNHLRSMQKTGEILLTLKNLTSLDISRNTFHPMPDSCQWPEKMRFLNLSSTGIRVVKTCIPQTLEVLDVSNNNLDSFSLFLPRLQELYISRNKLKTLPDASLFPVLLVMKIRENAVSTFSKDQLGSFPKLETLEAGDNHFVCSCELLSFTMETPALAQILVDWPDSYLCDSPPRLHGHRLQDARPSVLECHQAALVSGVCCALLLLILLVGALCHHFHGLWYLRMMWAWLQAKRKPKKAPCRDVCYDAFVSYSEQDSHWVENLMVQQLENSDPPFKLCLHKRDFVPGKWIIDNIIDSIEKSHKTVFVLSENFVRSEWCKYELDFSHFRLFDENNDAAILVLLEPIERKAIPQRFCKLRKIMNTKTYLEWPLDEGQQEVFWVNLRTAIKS

| SMILES | hTLR2-agonistic activity (in words) (human TLR2 [1]) | also measured |
| --- | --- | --- |
| CCCCCCCCCCCCCCCC(=O)OCCSC[C@H](N)C(=O)N[C@@H](CO)C(=O)OC [Compound 6d] |  | specificity for human versus murine TLR2 (in words) (murine TLR2; human and murine TLR2 reporter gene assays): exquisite specificity in activating human TLR2 (hTLR2), but not murine TLR2 (mTLR2); mTLR2-agonistic activity (in words) (murine TLR2): entirely inactive |
| CCCCCCCCCCCCCCCCCC(=O)OCCSC[C@H](N)C(=O)N[C@@H](CO)C(=O)OC [Compound 6e, 2-(((R)-2-amino-3-(((S)-3-hydroxy-1-methoxy-1-oxopropan-2-yl)amino)-3-oxopropyl)thio)ethyl stearate] |  | mTLR2-agonistic activity (in words) (murine TLR2): entirely inactive |
| COC(=O)[C@H](CO)NC(=O)[C@@H](N)CSCCOC(=O)c1ccc(-c2ccccc2)cc1 [Compound 6f, 2-(((R)-2-amino-3-(((S)-3-hydroxy-1-methoxy-1-oxopropan-2-yl)amino)-3-oxopropyl)thio)ethyl [1,1'-biphenyl]-4-carboxylate] | complete absence of activity |  |
| COC(=O)[C@H](CO)NC(=O)[C@@H](N)CSCCOC(=O)c1cccc(-c2ccccc2)c1 [Compound 6g, 2-(((R)-2-amino-3-(((S)-3-hydroxy-1-methoxy-1-oxopropan-2-yl)amino)-3-oxopropyl)thio)ethyl [1,1'-biphenyl]-3-carboxylate] | complete absence of activity |  |
| CCCCCCCCCCCCCCN(CCCCCCCCCCCCCC)CC(=O)OCCSC[C@H](N)C(=O)N[C@@H](CO)C(=O)OC [Compound 10a, (S)-methyl 2-((R)-2-amino-3-((2-(2-(ditetradecylamino)acetoxy)ethyl)thio)propanamido)-3-hydroxypropanoate] | completely inactive |  |
| CCCCCCCCCCCCCCNCC(=O)OCCSC[C@H](N)C(=O)N[C@@H](CO)C(=O)OC [Compound 10b, (S)-methyl 2-((R)-2-amino-3-((2-(2-(tetradecylamino)acetoxy)ethyl)thio)propanamido)-3-hydroxypropanoate] | completely inactive |  |
| CCCCCCCCCCCCCCCC(=O)OCCSC[C@H](NC(C)=O)C(=O)N[C@@H](CO)C(=O)OC [Compound 11d, 2-(((R)-2-acetamido-3-(((S)-3-hydroxy-1-methoxy-1-oxopropan-2-yl)amino)-3-oxopropyl)thio)ethyl palmitate] |  | absolute magnitude of TLR2-induced NF-κB activation (in words) (human TLR2 [1]): far greater |
| CCCCCCCCCCCCCCCC(=O)N[C@@H](CSCCOC(=O)CCCCCCCCCCCCCCC)C(=O)N[C@@H](CO)C(=O)OC [Compound 11g, 2-(((R)-3-(((S)-3-hydroxy-1-methoxy-1-oxopropan-2-yl)amino)-3-oxo-2-palmitamidopropyl)thio)ethyl palmitate] | complete loss of activity |  |
| CCCCCCCCCCCCCCCC(=O)OCCSC[C@H](NC(=O)C(F)(F)F)C(=O)N[C@@H](CO)C(=O)OC [Compound 11h, 2-(((R)-3-(((S)-3-hydroxy-1-methoxy-1-oxopropan-2-yl)amino)-3-oxo-2-(2,2,2-trifluoroacetamido)propyl)thio)ethyl palmitate] |  | absolute magnitude of TLR2-induced NF-κB activation (in words) (human TLR2 [1]): low magnitude of NF-κB activation |
| CCCCCCCCCCCCCCCC(=O)OCCSC[C@H](N)C(=O)N[C@@H](COC(C)=O)C(=O)OC [Compound 14a, 2-(((R)-3-(((S)-3-acetoxy-1-methoxy-1-oxopropan-2-yl)amino)-2-amino-3-oxopropyl)thio)ethyl palmitate] | virtually indistinguishable from that of 6d |  |
| CCCCCCCCCCCCCCCC(=O)OCCCSC[C@H](N)C(=O)N[C@@H](CO)C(=O)OC [Compound 15, 3-((R)-2-amino-3-((S)-3-hydroxy-1-methoxy-1-oxopropan-2-ylamino)-3-oxopropylthio)propyl palmitate] |  | TLR2-agonistic activity (in words), previously identified (human TLR2 [2]): inactive |
| CCCCCCCCCCCCCCCC(=O)OCCCSC[C@H](NC(C)=O)C(=O)N[C@@H](CO)C(=O)OC [Compound 16, 3-(((R)-2-acetamido-3-(((S)-3-hydroxy-1-methoxy-1-oxopropan-2-yl)amino)-3-oxopropyl)thio)propyl palmitate] | active, albeit much weaker in potency than 11d |  |
